Measurements pooled from the literature.
Lines come from different studies, so protocols differ.
CNR1: Cannabinoid receptor 1 (CNR1, Homo sapiens, UniProt P21554)
TBXA2R: Thromboxane A2 receptor (TBXA2R, Homo sapiens, UniProt P21731)
PFF0160c: Dihydroorotate dehydrogenase (quinone), mitochondrial (PFF0160c, Plasmodium falciparum, UniProt Q08210)

SMILES	target	test	conditions	endpoint	value
C=CCCCn1c(O)c(N=NC(=O)c2ccccc2)c2ccccc21	CNR1	ligand displacement, radioligand	cell membranes	Ki	1.66 µM
COC(=O)c1cc(N(C)C(=O)c2ccn3ncc(-c4ccc(C(=O)O)cc4)c3c2)ccc1Cl	TBXA2R	cell-free assay		IC50	> 30 µM
O=C(N=Nc1c(O)n(CC2CCCCC2)c2ccccc12)c1ccccc1	CNR1	ligand displacement, radioligand	cell membranes	Ki	0.0708 µM
Cc1c(Cc2ccc(C(F)(F)F)cc2)n[nH]c1C(=O)NC1CC1	PFF0160c	enzyme activity, inhibitor		IC50	> 30 µM
CCC(CC)(NC(=O)c1ccc(C2CC2)c(Cc2ccc(F)cc2)n1)C(=O)NCCOCCOCCNC(=O)c1ccc2c(c1)C1(OC2=O)c2ccc(N(C)C)cc2[Si](C)(C)c2cc(N(C)C)ccc21	CNR1	ligand displacement, radioligand	cell membranes	Ki	0.462 µM
C=C/C=C/CCN1CCC(O)(c2cccc(Br)c2)C1 (stereo not shown)	5-hydroxytryptamine receptor 2A (HTR2A, Homo sapiens, UniProt P28223)	calcium signal, antagonist		IC50	15.9 µM
CCCCCc1cc(O)c2c(c1)OC(C)(CCC=C(C)C)C=C2 (stereo not shown)	CNR1	cell-free assay		Ki	> 1 µM
CC[C@@](O)(c1cnc(C(F)(F)F)c(Cl)c1)c1c2ccn(C3CC3)c(=O)c2nn1C	PFF0160c	enzyme activity, inhibitor		IC50	0.0126 µM
C=C1CC/C=C(\C)CC[C@@H]2[C@@H]1CC2(C)C	CNR1	ligand displacement, radioligand		Ki	> 10 µM
Cn1nc2c(=O)n(C3CC3)ncc2c1[C@](O)(c1ccc(C(F)(F)F)c(C#N)c1)C(F)(F)F	PFF0160c	enzyme activity, inhibitor		IC50	0.0251 µM
CNC(=O)c1ccc(-c2cnn3ccc(C(=O)N(C)c4ccc(Cl)c(C(=O)OC)c4)cc23)cc1	TBXA2R	cell-free assay		IC50	> 30 µM
O=C(N=Nc1c(O)n(CCCCCF)c2ccccc12)c1ccccc1	CNR1	β-arrestin recruitment, agonist		EC50	1.82 µM
CCn1cc(C)c2c([C@@H](N)c3ccc(C(F)(F)F)nc3)n(C)nc2c1=O	PFF0160c	enzyme activity, inhibitor		IC50	1 µM
